Results as given in the M2OR odorant receptor database.
Where a chain is given by its changes, count along the chain named.

Tests used:
Conditions in all cases: stereoisomer not certain
OR11H12 (Homo sapiens) = target: T1, OR11H12 (Homo sapiens) (UniProt B2RN74)
T1 sequence (whole entry): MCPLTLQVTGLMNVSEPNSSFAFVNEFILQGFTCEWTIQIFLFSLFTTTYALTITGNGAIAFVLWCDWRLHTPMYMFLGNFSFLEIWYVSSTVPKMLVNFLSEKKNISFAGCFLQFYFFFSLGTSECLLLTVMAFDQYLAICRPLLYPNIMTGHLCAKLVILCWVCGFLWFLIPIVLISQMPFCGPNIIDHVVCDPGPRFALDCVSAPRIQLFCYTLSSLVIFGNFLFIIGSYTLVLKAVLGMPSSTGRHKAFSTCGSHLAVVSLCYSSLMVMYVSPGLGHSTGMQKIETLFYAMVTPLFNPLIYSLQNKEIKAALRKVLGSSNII
Method in brief: (§1)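 Values were gathered from published papers (main text and supplementary material), with extra details requested from the original authors when needed, and checked for typos and inconsistencies. Each receptor–molecule pair is called responsive (active) if the original authors judged the measured signal statistically different from baseline, and non-responsive (inactive) otherwise. Assay methods varied by source, often transient mammalian cell-line luciferase assays. Recorded details include cell line, G-protein, co-transfected protein and tags.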

OR11H2 (Homo sapiens) = target: T2, OR11H2 (Homo sapiens) (UniProt Q8NH07)
T2 sequence (whole entry): T1 sequence (whole entry) with Q7H, T33S, T49I, W68R, C156Y, M181K, R199L, S269P
Method in brief: as §1

OR11H4 (Homo sapiens) = target: T3, OR11H4 (Homo sapiens) (UniProt Q8NGC9)
T3 sequence (whole entry): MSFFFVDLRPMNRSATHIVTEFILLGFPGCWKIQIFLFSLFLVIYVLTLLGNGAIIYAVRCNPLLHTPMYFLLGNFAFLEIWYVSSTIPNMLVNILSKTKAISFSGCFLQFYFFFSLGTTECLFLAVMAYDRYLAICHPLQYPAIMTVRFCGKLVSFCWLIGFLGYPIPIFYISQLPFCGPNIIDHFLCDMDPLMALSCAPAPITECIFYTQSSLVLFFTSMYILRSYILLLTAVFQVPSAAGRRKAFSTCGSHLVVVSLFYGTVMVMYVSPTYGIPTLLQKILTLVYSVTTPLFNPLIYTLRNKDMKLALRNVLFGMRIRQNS
Method in brief: as §1

OR11H6 (Homo sapiens) = target: T4, OR11H6 (Homo sapiens) (UniProt Q8NGC7)
T4 sequence (whole entry): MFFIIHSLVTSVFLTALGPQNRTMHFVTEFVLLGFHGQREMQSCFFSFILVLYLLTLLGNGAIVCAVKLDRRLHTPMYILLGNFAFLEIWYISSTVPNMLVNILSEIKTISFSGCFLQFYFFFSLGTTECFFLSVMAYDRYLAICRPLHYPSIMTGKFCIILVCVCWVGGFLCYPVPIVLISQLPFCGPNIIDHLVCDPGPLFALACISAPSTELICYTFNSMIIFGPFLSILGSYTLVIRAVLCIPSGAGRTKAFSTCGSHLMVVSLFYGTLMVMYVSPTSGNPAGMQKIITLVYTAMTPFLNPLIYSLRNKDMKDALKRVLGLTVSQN
Method in brief: as §1

OR11L1 (Homo sapiens) = target: T5, OR11L1 (Homo sapiens) (UniProt Q8NGX0)
T5 sequence (whole entry): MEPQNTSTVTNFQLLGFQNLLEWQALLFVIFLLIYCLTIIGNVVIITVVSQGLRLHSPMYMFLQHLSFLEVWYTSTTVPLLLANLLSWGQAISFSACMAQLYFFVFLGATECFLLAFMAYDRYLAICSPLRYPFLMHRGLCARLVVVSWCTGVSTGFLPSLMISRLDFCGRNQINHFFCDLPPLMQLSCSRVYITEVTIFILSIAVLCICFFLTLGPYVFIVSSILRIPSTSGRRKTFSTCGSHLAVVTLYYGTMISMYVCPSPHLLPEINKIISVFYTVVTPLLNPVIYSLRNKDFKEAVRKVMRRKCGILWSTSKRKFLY
Method in brief: as §1

OR12D2 (Homo sapiens) = target: T6, OR12D2 (Homo sapiens) (UniProt P58182)
T6 sequence (whole entry): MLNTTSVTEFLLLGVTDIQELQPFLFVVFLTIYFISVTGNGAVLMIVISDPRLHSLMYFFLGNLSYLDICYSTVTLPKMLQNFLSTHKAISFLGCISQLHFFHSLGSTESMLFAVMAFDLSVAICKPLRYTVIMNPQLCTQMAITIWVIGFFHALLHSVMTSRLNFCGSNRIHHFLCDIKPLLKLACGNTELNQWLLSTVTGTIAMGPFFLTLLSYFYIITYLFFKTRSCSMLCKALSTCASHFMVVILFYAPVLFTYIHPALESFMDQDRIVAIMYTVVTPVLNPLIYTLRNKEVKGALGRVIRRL
Method in brief: as §1

OR12D3 (Homo sapiens) = target: T7, OR12D3 (Homo sapiens) (UniProt Q9UGF7)
T7 sequence (whole entry): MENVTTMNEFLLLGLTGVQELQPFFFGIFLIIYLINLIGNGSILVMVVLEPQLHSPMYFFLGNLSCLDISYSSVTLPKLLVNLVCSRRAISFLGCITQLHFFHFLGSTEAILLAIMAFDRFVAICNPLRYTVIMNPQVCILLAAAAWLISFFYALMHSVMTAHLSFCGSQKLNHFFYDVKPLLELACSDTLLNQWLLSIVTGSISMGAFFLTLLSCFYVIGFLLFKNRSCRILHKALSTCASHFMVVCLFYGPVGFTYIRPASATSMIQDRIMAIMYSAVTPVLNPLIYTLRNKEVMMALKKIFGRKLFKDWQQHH
Method in brief: as §1

OR13A1 (Homo sapiens) = target: T8, OR13A1 (Homo sapiens) (UniProt Q8NGR1)
T8 sequence (whole entry): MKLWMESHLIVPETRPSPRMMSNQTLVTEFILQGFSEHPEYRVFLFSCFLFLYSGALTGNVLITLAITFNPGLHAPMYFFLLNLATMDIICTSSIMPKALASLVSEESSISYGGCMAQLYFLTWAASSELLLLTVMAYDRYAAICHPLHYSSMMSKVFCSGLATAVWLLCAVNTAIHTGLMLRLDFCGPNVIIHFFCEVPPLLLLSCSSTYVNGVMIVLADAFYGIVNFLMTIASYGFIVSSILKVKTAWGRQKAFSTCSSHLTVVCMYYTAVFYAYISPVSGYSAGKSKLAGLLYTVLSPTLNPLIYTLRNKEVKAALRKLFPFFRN
Method in brief: as §1

OR11H7 (Homo sapiens) = OR11H7 (Homo sapiens) (UniProt Q8NGC8)
Chain of OR11H7 (Homo sapiens) (Q8NGC8 whole entry): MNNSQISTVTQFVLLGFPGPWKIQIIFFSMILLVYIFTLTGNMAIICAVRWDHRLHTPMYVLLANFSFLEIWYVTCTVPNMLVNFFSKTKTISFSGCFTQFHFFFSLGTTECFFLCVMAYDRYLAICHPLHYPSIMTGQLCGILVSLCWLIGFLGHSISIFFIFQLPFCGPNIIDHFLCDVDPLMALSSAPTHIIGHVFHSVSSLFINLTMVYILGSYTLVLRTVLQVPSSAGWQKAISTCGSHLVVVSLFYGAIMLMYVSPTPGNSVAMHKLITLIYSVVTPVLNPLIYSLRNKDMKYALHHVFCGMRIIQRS
Method in brief: as §1

OR12D1 (Homo sapiens) = OR12D1 (Homo sapiens) (UniProt P0DN82)
Chain of OR12D1 (Homo sapiens) (P0DN82 as listed by the source): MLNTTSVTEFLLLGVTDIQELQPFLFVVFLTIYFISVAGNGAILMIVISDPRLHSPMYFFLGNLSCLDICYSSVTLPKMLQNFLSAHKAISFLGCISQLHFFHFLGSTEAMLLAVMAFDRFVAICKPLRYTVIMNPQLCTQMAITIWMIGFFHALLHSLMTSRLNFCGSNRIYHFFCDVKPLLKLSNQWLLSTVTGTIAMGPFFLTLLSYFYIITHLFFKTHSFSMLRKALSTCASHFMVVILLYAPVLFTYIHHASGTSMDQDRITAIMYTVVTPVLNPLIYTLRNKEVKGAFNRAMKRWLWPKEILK
Method in brief: as §1

| Compound | odorant receptor agonist call (OR11H12 (Homo sapiens)) | odorant receptor agonist call (OR11H2 (Homo sapiens)) | odorant receptor agonist call (OR11H4 (Homo sapiens)) | odorant receptor agonist call (OR11H6 (Homo sapiens)) | odorant receptor agonist call (OR11L1 (Homo sapiens)) | odorant receptor agonist call (OR12D2 (Homo sapiens)) | odorant receptor agonist call (OR12D3 (Homo sapiens)) | odorant receptor agonist call (OR13A1 (Homo sapiens)) | odorant receptor agonist call (OR11H7 (Homo sapiens)) | odorant receptor agonist call (OR12D1 (Homo sapiens)) |
| --- | --- | --- | --- | --- | --- | --- | --- | --- | --- | --- |
| CC1=C(O)C(=O)OC1C (stereo unspecified) | inactive | inactive | inactive | inactive | inactive | inactive | inactive | inactive |  |  |
| CCCCCC(S)C(C)CO (stereo unspecified) |  | active | inactive | inactive | inactive | inactive | inactive | inactive |  |  |
| CC1=C(O)C(=O)C(C)O1 (stereo unspecified) | inactive | inactive | inactive | inactive | inactive | inactive | inactive | inactive |  |  |
| CC(CO)CS (stereo unspecified) |  | inactive | inactive | inactive | inactive | inactive | inactive | inactive |  |  |
| CC1=NC(C)C(C)S1 (stereo unspecified) | inactive | inactive | inactive | inactive | inactive | inactive | inactive | inactive |  |  |
| CCCC(S)CCOC(C)=O (stereo unspecified) | inactive | inactive | inactive | inactive | inactive | inactive | inactive | inactive |  |  |
| CCC1OC(=O)C(O)=C1C (stereo unspecified) | inactive | inactive | inactive | inactive | inactive | inactive | inactive | inactive |  |  |
| O=c1ccc2ccccc2o1 | active |  |  |  |  |  |  |  |  |  |
| CC(=O)c1c(C)c([N+](=O)[O-])c(C(C)(C)C)c([N+](=O)[O-])c1C | inactive | inactive | inactive | inactive | inactive | inactive | inactive | inactive | inactive | inactive |
| CCCCCC(=O)C(C)C(C)=O (stereo unspecified) |  | inactive | inactive | inactive | inactive | inactive | inactive | inactive |  |  |
| CCC(S)C(C)CO (stereo unspecified) |  | inactive | inactive | inactive | inactive | inactive | inactive | inactive |  |  |
| Cc1cnc(C)c(C)n1 | inactive | inactive | inactive | inactive | inactive | inactive | inactive | inactive |  |  |
| O=C1CCOc2ccccc21 | inactive |  |  |  |  |  |  |  |  |  |
| CCCCCCC=CCCC=O | inactive | inactive | inactive | inactive | inactive | inactive | inactive | inactive |  |  |
| CC1CCCCCCCCCCCCC(=O)C1 (stereo unspecified) | inactive | inactive | inactive | inactive | inactive | inactive | inactive | inactive | inactive | inactive |
| CCCCC(S)C(C)CO (stereo unspecified) |  | inactive | inactive | inactive | inactive | inactive | inactive | inactive |  |  |
| CCC1OC(C)=C(O)C1=O (stereo unspecified) | inactive | inactive | inactive | inactive | inactive | inactive | inactive | inactive |  |  |
